Assays:
Estrogen receptor [1] = molecular target: T1, Estrogen receptor (Homo sapiens, UniProt P03372); assay: Agonist activity at ERalpha in estrogen-sensitive human T47D cells assessed as cell proliferation at 0.01 uM after 7 days by MTS assay; type: cell-based; settings: 168 h
T1 sequence (P03372 whole entry): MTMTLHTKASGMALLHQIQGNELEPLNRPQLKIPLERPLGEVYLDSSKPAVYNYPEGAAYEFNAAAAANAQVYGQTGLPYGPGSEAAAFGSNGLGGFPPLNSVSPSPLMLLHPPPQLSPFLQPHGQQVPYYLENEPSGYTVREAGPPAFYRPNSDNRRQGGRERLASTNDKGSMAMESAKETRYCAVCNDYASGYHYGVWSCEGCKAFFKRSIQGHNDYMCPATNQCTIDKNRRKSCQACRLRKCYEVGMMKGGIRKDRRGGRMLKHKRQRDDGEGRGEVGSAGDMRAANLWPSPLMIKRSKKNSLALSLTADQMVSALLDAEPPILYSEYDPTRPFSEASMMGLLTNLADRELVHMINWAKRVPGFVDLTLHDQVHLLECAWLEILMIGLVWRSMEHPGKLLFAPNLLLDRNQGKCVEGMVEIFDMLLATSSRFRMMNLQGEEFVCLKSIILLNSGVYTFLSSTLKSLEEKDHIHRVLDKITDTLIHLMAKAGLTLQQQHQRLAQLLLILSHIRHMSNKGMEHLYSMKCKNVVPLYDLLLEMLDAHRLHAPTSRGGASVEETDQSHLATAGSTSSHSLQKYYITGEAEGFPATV
In short: (§1)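 Seeded 3000 cells/well, 48 h attachment. Compounds diluted from DMSO (final ≤0.1%) in medium, renewed every 2 days for 7 days. Proliferation read by MTS, 4 h at 37 °C, absorbance 490 nm. Control (medium + DMSO) set to 100%. Mean ± SD of triplicates.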

Estrogen receptor [2] = molecular target: T1, Estrogen receptor; assay: Agonist activity at ERalpha in estrogen-sensitive human T47D cells assessed as cell proliferation at 0.1 uM after 7 days by MTS assay; type: cell-based; settings: 168 h; in short: as §1
Estrogen receptor [3] = molecular target: T1, Estrogen receptor; assay: Agonist activity at ERalpha in estrogen-sensitive human T47D cells assessed as cell proliferation at 1 uM after 7 days by MTS assay; type: cell-based; settings: 168 h; in short: as §1
[4] = Cytotoxicity against estrogen-sensitive human T47D cells assessed as reduction in cell proliferation at 5 uM after 7 days by MTS assay; type: toxicity, cell-based; settings: 168 h; in short: as §1
[5] = molecular target: T2, Estrogen receptor (Homo sapiens) (UniProt P03372); assay: Antiestrogenic activity at ERalpha in estrogen-sensitive human T47D cells assessed as blockage of E2 stimulated cell proliferation at 5 uM after 7 days in presence of E2 by MTS assay; type: cell-based
T2 sequence (whole entry): T1 sequence (P03372 whole entry)
In short: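 Estrogen-deprived T-47D cells (RPMI, insulin 50 ng/mL, 5% charcoal-stripped FBS) seeded at 3000 cells/well, attached 48 h. Then treated 7 days with compound plus E2 (0.1 nM), medium renewed every 2 days. DMSO final ≤0.1%. MTS added 4 h, A490. Control (medium + DMSO) = 100%. Mean ± SD of triplicates.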

[6] = Cytotoxicity against human Saos2 cells assessed as reduction in cell proliferation at 5 to 10 uM after 7 days by MTS assay; type: toxicity, cell-based; settings: saos-2, 168 h
In short: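 Saos-2 cells in phenol-red-free McCoy's 5A with 10% charcoal-stripped FBS. Seeded 3000 cells/well, treated after 24 h with compounds from 1 nM to 10 µM (DMSO ≤0.1% final), renewed every 2 days for 7 days. MTS 2 h at 37 °C, absorbance 490 nm. Control (medium + DMSO) = 100%. Mean ± SD of triplicates.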

[7] = Cytotoxicity against estrogen-sensitive human T47D cells assessed as reduction in cell proliferation at 0.01 to 1 uM after 7 days by MTS assay; type: toxicity, cell-based; settings: 168 h; in short: as §1
Steryl-sulfatase = molecular target: T3, Steryl-sulfatase (Homo sapiens, UniProt P08842); assay: Inhibition of steroid sulfatase (unknown origin) expressed in HEK293 cells assessed as reduction in transformation of [3H]-E1S to E1 after 2 hrs by liquid scintillation counting; type: cell-based
T3 sequence (P08842 whole entry): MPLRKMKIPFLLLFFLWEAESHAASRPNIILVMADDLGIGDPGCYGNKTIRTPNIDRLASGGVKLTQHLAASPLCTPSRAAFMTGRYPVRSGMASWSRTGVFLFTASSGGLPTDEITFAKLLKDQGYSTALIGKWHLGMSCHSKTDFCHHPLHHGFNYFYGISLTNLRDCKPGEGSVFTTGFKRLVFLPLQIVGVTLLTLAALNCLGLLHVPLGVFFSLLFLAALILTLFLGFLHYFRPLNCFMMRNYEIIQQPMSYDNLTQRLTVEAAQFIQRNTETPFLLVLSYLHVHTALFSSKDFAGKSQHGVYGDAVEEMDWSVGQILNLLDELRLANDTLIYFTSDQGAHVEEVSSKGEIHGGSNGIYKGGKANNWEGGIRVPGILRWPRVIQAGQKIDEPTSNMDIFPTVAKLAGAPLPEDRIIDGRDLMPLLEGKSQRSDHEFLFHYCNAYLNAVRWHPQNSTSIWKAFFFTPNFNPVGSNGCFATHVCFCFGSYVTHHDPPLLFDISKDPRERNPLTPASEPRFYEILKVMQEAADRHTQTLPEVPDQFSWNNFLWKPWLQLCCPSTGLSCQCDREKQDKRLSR
In short: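 Homogenate of STS-overexpressing HEK-293 cells (lysed by 5 freeze (−80 °C)/thaw (4 °C) cycles) incubated 2 h at 37 °C with inhibitors 0.01–1 µM and [3H]-E1S 9 nM adjusted to 1 µM with E1S, in Tris-acetate pH 7.4 with 5 mM EDTA, 10% glycerol. Xylene extraction separated E1 from E1S; scintillation counting; % inhibition vs no-inhibitor control; IC50 from curve; triplicates, mean ± SD.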

| Structure (SMILES) | Activity (Estrogen receptor [1]) | Activity (Estrogen receptor [2]) | Activity (Estrogen receptor [3]) | Activity [4] | Activity [5] | Activity [6] | Activity [7] | IC50 (Steryl-sulfatase) |
| --- | --- | --- | --- | --- | --- | --- | --- | --- |
| O=C(c1ccc(CN(CCCn2ccnc2)Cc2ccco2)cc1)N1CCc2ccc(O)cc2C1 | 94.9% | 98.5% | 114.6% |  |  |  |  |  |
| O=C(c1ccc(CN(Cc2ccco2)Cc2ccccc2OCCCN2CCCCC2)cc1)N1CCc2ccc(O)cc2C1 | 96.8% | 105.9% | 0% |  |  |  |  |  |
| NS(=O)(=O)Oc1ccc2c(c1)CN(C(=O)c1ccc(CN(Cc3ccccn3)Cc3ccco3)cc1)CC2 |  |  |  | Toxic |  |  |  |  |
| O=C(c1ccc(CN(CCN2CCOCC2)Cc2ccco2)cc1)N1CCc2ccc(O)cc2C1 | 108.2% | 105.9% | 118.8% |  |  |  |  |  |
| O=C(c1ccc(CN(CCCn2ccnc2)Cc2ccccn2)cc1)N1CCc2ccc(O)cc2C1 | 102.8% | 112.9% | 39.2% |  |  |  |  |  |
| Cc1ccc(CN(Cc2ccc(C(=O)N3CCc4ccc(O)cc4C3)cc2)Cc2ccccn2)s1 | 100.6% | 105.4% | 78.9% |  |  |  |  |  |
| Cc1ccc(CN(Cc2ccc(C(=O)N3CCc4ccc(O)cc4C3)cc2)Cc2ccco2)s1 | 97.1% | 103.2% | 96.8% |  | 84% | Toxic | Non-Toxic |  |
| O=C(c1ccc(CN(Cc2ccc(O)cc2)Cc2ccco2)cc1)N1CCc2ccc(O)cc2C1 | 108.2% | 138% | 200.3% |  |  |  |  |  |
| O=C(c1ccc(CN(Cc2ccc(OCCCN3CCCCC3)cc2)Cc2ccco2)cc1)N1CCc2ccc(O)cc2C1 | 95.6% | 119.7% | 133.7% |  |  |  |  |  |
| O=C(c1ccc(OCCN2CCCCC2)cc1)c1c(-c2ccc(O)cc2)sc2cc(O)ccc12 [RALOXIFENE] |  |  |  | Toxic |  | Toxic |  |  |
| O=C(c1ccc(CN(Cc2ccccn2)Cc2ccccc2OCCCN2CCCCC2)cc1)N1CCc2ccc(O)cc2C1 | 102.8% | 99.8% | 37.1% |  |  |  |  |  |
| Cc1ccc(CN(Cc2ccc(C(=O)N3CCc4ccc(OS(N)(=O)=O)cc4C3)cc2)Cc2ccco2)s1 |  |  |  | Toxic |  | Toxic |  | 8.9 nM |
| O=C(c1ccc(CN(Cc2ccccn2)Cc2ccco2)cc1)N1CCc2ccc(O)cc2C1 | 104.1% | 103.2% | 103.5% |  |  |  | Non-Toxic |  |
| COc1ccc(CN(Cc2ccc(C(=O)N3CCc4ccc(O)cc4C3)cc2)Cc2ccccn2)cc1 | 105.6% | 104.6% | 100.9% | Toxic |  |  | Non-Toxic |  |
| O=C(c1ccc(CN(Cc2ccc(Br)cc2)Cc2ccco2)cc1)N1CCc2ccc(O)cc2C1 | 106.3% | 109.4% | 59.2% |  |  |  |  |  |
| O=C(c1ccc(CN(Cc2ccc(OCCCN3CCCCC3)cc2)Cc2ccccn2)cc1)N1CCc2ccc(O)cc2C1 | 105.9% | 104.5% | 60.7% |  |  |  |  |  |
| COc1cc2c(cc1OS(N)(=O)=O)CC[C@@H]1[C@@H]2CC[C@@]2(C)[C@H]1CC[C@@]2(O)Cc1ccccc1 |  |  |  |  |  |  |  | 0.05 nM |
| COc1ccc(CN(Cc2ccc(C(=O)N3CCc4ccc(OS(N)(=O)=O)cc4C3)cc2)Cc2ccccn2)cc1 |  |  |  | Toxic |  |  |  |  |

— ChEMBL document CHEMBL3856185, “Discovery of a sulfamate-based steroid sulfatase inhibitor with intrinsic selective estrogen receptor modulator properties” (Eur J Med Chem, 2016)
